# Bioassay records (PubChem)
# Yeast superoxide = lowers age-related superoxide in aged yeast cells. hit rate 0.18% among 330,000. S. cerevisiae aged cells, superoxide DHE fluorescence; stronger effect = lower value. superoxide response (% of plate mean), % at 10 µM. AID 2690;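 active = superoxide response under a set limit, about three screen SD below normal, cut at about 65% in these data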;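 also: yeast aged for seven days with compound at 30 °C before DHE staining; 100% = average MFI of all compound-treated wells on the plate with controls excluded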
# Cneo AK release = causes C. neoformans cell lysis; lysis activity, % at 15 µM; hit rate 0.2% among 360,000; adenylate kinase release luminescence, 4 h; normalised: neutral wells 0, clomiphene wells 100;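 active = mean lysis activity across replicates of at least 80%, whatever share of replicates individually reach that level; inactive = mean lysis activity below 80%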
#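 Material: C. neoformans cells | Amount: Yeast cell density of 5 × 10^6 cells/mL | Medium: Fresh YPD growth medium | Dosing: Single dose | Times: Static 4 h at 37 °C with compound, 1 h detection | Detection: AK luminescence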
# SUMO Mot1 rescue = blocks SUMOylation pathway, rescuing yeast Mot1-301 growth. S. cerevisiae Mot1-301 growth rescue, ATP luminescence, 38.5C; percent above DMSO median, 100 means doubled. growth rescue, % at 18.8 µM. hit rate 1% among 320,000. AID 2716;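 active = every valid replicate shows activation above 250% relative to neutral control wells; inactive = the rest, any valid replicate at or below 250%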;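 also: OY570 slx delta 5 strain wells were the positive control but not used for scaling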
# Ecoli rRNA inh = inhibits bacterial ribosomal RNA function over humanized ribosomes; E. coli WT GFP vs humanized-ribosome RFP mutants, fluorescence, 24 h; stronger effect = lower value; DMSO median 0, no signal -100; GFP signal change (wild-type ribosome), % (test concentration not listed); hit rate 1.6% among 350,000; AID 720706;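 active = significant combined selectivity score with lowered wild-type GFP, culture density cut under 30%, mutant RFP and density less affected; inactive = any of these conditions unmet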
# PglD inh = inhibitors of Campylobacter jejuni PglD acetyltransferase | purified PglD enzyme, DTNB colorimetric CoA detection | inhibition, % at 12.5 µM | hit rate 0.098% among 360,000 | AID 602405; in the data active = inhibition above about 16%, passing the limit was not always enough
# An asterisk follows results filed as active; . = no result shown; ! = not active in a repeat. Most compounds without a hit are left out; they make up all but 2.2% or so of the library.
SMILES,Yeast superoxide,Cneo AK release,SUMO Mot1 rescue,Ecoli rRNA inh,PglD inh
Cc1cccc(CN(C)C[C@@H]2OCc3cn(nn3)CCCC(=O)N([C@H](C)CO)C[C@H]2C)c1,.,2,.,-1,-3
C=CCn1c(SCC(=O)NC23CC4CC(CC(C4)C2)C3)nc2cc(C(=O)O)ccc2c1=O,105,.,-3,-23*,.
COc1cc(OC)c(C2=NOC(C(=O)N3CCc4ccccc4C3)C2)cc1Cl (stereo not given),99,-1,-5,-26*,0
Cc1ccccc1C(=O)NNC(=O)Cc1cccc2ccccc12,104,-4,-10,-41*,1
O=C(CCCN1C(=O)/C(=C/c2ccccc2Cl)SC1=S)N1CCCC1,99,-5,11,-40*,-5
Cc1ccc(S(=O)(=O)N[C@H]2CC[C@@H](CCNC(=O)C3CCCC3)O[C@@H]2CO)cc1,.,-1,.,0,0
S=C(NCc1cccnc1)Nc1ccc(Oc2ccc(Cl)cc2)cc1,107,0,38,-26*,-6
COCC(=O)N1[C@H](C#N)[C@@H](c2ccccc2-c2ccc(C)cc2)[C@@H]1CO,.,.,.,-6,.
CCNC(=O)C[C@H]1CC[C@H]2[C@@H](COC[C@H](O)CN2C(=O)C2CC2)O1,.,2,.,-1,0
COC(=O)c1cccc(NC(=O)c2ccccc2)c1,91,.,-5,-6,.
O=C(NC1CC1)C1CCN(C2CCN(Cc3ccccc3C(F)(F)F)CC2)CC1,70,-1,313*,-4,-3
O=C(C[C@@H]1CC[C@H]2[C@@H](COC[C@H](O)CN2C(=O)Nc2cc(Cl)cc(Cl)c2)O1)N1CCOCC1,.,2,.,-28*,1
O=C(COc1ccccc1)NNc1nc2ccccc2s1,78,-2,3,-28*,-3
Clc1cccc(CN2CCN(Cc3nc(CCc4ccccc4)no3)CC2)c1,91,-5,9,-32*,4
NC(=O)c1ccsc1NC(=O)COC(=O)Cc1c[nH]c2ccccc12,95,0,8,-18,6
CC(=O)Nc1ccc(NC(=O)c2ccc(C)c(S(=O)(=O)Nc3cccc(C)c3)c2)cc1,90,.,3,-27*,.
COc1ccc(NC(=O)Nc2cccc3c2O[C@H](CN(C)Cc2ccncc2)[C@H](C)CN([C@@H](C)CO)C3=O)cc1,.,53,.,2,22*
O=C(O)c1cc([N+](=O)[O-])ccc1NCCc1ccccc1,131,.,-1,-42*,.
COC(=O)N1[C@H](Cc2ccccc2)C=C[C@]1(C)C(=O)NCc1ccccn1,.,2,-11,.,4
COc1ccc(-n2c(C)cc(C(=O)NC3CCCCC3)c2C)cc1,92,-1,6,-23*,-1
CC(C)(C)OC(=O)N1O[C@H]2C=C[C@@H]1C2,.,.,.,5,.
COc1ccc(C#Cc2ccc3c(c2)[C@]2(C(=O)N3)[C@H](C(=O)N3CCN(c4ncccn4)CC3)[C@H]3C(=O)O[C@H](c4ccccc4)[C@H](c4ccccc4)N3[C@@H]2c2ccc(O)cc2)cc1,.,15,.,.,3
CC(=O)NC(=S)Nc1ccc(NC(=S)NC(=O)/C=C/c2ccco2)cc1,124,.,1,-12,.
O=C(C[C@@H]1CC[C@H](NC(=O)Nc2ccc(F)cc2)[C@@H](CO)O1)NCCN1CCCC1,.,0,.,-1,2
CCOC(=O)C(C)Sc1nnc2n1C(C)(C)Cc1ccccc1-2 (stereo not given),96,2,.,-22*,1
SMILES,Yeast superoxide,Cneo AK release,SUMO Mot1 rescue,Ecoli rRNA inh,PglD inh
CC(C)(C)c1cc(O)c(C(C)(C)C)cc1O,52*,.,-30,.,.
COc1ccc(N/C(=N/c2nc(C)cc(C)n2)NC(=O)c2ccccc2)cc1,86,.,-24,-20*,.
CO[C@@H](CN(C)S(=O)(=O)c1cn(C)cn1)[C@H](C)CN(C(=O)Nc1ccc(F)cc1)[C@@H](C)CO,.,9,.,-4,-4
Cc1c(C)c2c(OCC(=O)N3CCC(C(N)=O)CC3)cc3c(c2oc1=O)CCC(C)(C)O3,131,1,610*,.,-7
C[C@H]1CN([C@@H](C)CO)C(=O)c2cccc(NS(=O)(=O)c3cn(C)cn3)c2O[C@H]1CN(C)S(=O)(=O)c1ccccc1,.,0,.,-1,-1
COc1cccc(CNC(=O)C[C@@H]2CC[C@@H]3[C@@H](COc4ccc(NC(C)=O)cc4C(=O)N3C)O2)c1,.,-1,.,3,-4
CC(C)NC(=O)N(C)C[C@H]1OCCCC[C@H](C)Oc2ccc(NC(=O)c3ccccc3)cc2C(=O)N([C@@H](C)CO)C[C@@H]1C,.,95*,.,-1,4
CC(C)Cc1ccc(S(=O)(=O)Nc2ccc3[nH]c(=O)[nH]c3c2)cc1,90,-1,-16,-25*,-9
O=C(Nc1cccc(S(=O)(=O)N2CCCCCC2)c1)c1ccc(Cl)nc1,83,-3,-13,-11,-4
O=C(c1cccs1)N1CCCc2ccccc21,74,-1,-3,-24*,-7
CC(=O)N1CCN(CCS(=O)(=O)c2cc(Cl)ccc2Cl)CC1,89,.,134,4,.
Cc1cc(S(=O)(=O)N(Cc2ccc(C(C)C)cc2)CC2CCCO2)ccc1-n1cnnn1 (stereo not given),93,-1,-14,-21*,4
O=C(Nc1cc(Cl)cc(Cl)c1)N[C@@H]1CC[C@@H](CCNS(=O)(=O)c2cccc(F)c2)O[C@H]1CO,.,4,.,-59,3
N#C/C(=N\Nc1cccc(F)c1)C(=O)C1CC1,105,.,-16,-25*,.
O=C(COC(=O)/C=C/c1ccco1)NC1CCCCC1,100,2,-10,13,6
c1ccc(Nc2ccc(NCCc3c[nH]c4ccccc34)cc2)cc1,.,.,.,-24*,.
Nc1ncccc1OCc1ccc(Cl)c(Cl)c1,86,-1,-11,-21*,2
COc1cccc(S(=O)(=O)Nc2ccc3c(c2)[C@H]2C[C@@H](CC(=O)NCc4ccccc4F)O[C@H](CO)[C@H]2O3)c1,.,1,.,1,4
CC(=O)N1CC2(C1)[C@@H](c1ccc(-c3ccc(C#N)cc3)cc1)[C@@H](CO)N2C(C)=O,.,.,.,1,.
Cc1ccc(C)c(S(=O)(=O)Nc2ccc(C(=O)NCCc3ccccn3)cc2)c1,87,.,-15,-1,.
CN1N=C(C(=O)N2CCc3c([nH]c4ccccc34)C2c2ccccc2Cl)CCC1=O (stereo not given),113,.,257,.,.
